Reference: ChEMBL document CHEMBL4373703 (J Med Chem, 2019)
Values after ≈ are worked out from the molar mass of the structure shown. Active and inactive are the calls of the source. No cut-off for these calls is given here.

Columns and labels:
[1] = Apparent permeability across apical to basolateral side in human Caco2 cells at 1 uM incubated for 2 hrs by LC-MS/MS analysis; type: ADME, cell-based; conditions: Caco-2
[2] = Kinetic solubility of the compound; type: physicochemical; conditions: read-out: Kinetic_solubility
[3] = target: Voltage-gated inwardly rectifying potassium channel KCNH2 (Homo sapiens, UniProt Q12809); assay: Inhibition of human ERG expressed in HEK293 cells at -80 mV holding potential by […]; type: cell-based
[4] = Intrinsic clearance in human liver microsomes at 1 uM in presence of NADPH measured up to 30 mins by LC-MS/MS analysis; type: ADME, Microsome; conditions: read-out: CLH
[5] = test system: Mus musculus; assay: Inhibition of B cell activation in C57BL/6 mouse at 1 mg/kg, po after 0.25 hr relative to control; type: functional
[6] = test system: Mus musculus; assay: Inhibition of B cell activation in C57BL/6 mouse at 1 mg/kg, po after 1 hr relative to control; type: functional
Procedure, shortened: (§1)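 Normal C57BL/6 mice received a single oral dose of 1 mg/kg and were tested in an in vivo B cell stimulation assay. Inhibition of B cell activation was read at 1 h and 24 h after dosing.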

[7] = test system: Mus musculus; assay: Inhibition of B cell activation in C57BL/6 mouse at 1 mg/kg, po after 24 hr relative to control; type: functional; procedure, shortened: as §1
[8] = Cmax in C57BL/6 mouse at 1 mg/kg, po; type: ADME, organism-based; set-up: dose 1 mg/kg, route oral; conditions: in vivo
[9] = target: T1, Tyrosine-protein kinase Tec (Homo sapiens, UniProt P42680); assay: Inhibition of N-terminal His6-tagged human TEC (174 to end aminoacids) expressed in baculovirus infected Sf21 cells at 1 uM; conditions: sf21, 1 µM
T1 sequence (P42680 whole entry): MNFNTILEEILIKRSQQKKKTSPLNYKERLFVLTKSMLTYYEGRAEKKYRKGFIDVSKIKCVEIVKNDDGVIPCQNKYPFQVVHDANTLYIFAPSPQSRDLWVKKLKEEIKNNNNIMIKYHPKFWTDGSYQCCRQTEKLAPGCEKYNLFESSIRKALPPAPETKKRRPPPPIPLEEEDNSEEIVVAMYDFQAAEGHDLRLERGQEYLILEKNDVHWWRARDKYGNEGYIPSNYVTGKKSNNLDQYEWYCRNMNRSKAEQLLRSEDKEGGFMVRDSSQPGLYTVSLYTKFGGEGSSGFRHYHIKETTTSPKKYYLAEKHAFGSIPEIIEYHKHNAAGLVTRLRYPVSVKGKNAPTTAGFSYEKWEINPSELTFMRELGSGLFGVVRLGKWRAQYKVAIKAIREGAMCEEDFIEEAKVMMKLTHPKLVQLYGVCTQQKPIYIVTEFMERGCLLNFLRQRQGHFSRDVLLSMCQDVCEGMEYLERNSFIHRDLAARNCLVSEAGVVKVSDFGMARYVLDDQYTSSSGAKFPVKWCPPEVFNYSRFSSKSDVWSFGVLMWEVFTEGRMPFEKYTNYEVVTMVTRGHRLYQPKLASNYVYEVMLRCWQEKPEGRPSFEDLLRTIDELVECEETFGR

[10] = Tmax in NMRI mouse at 3 mg/kg, po administered as suspension; type: ADME, organism-based; conditions: in vivo
[11] = Tmax in Wistar rat at 10 mg/kg, po administered as suspension; type: ADME, organism-based; conditions: in vivo
[12] = Tmax in Mongrel dog at 3 mg/kg, po administered as suspension; type: ADME, organism-based, Canis lupus familiaris; conditions: in vivo
[13] = Half-life in Mongrel dog plasma at 1 mg/kg, iv or 3 mg/kg, po administered as suspension; type: ADME, organism-based, Canis lupus familiaris
[14] = Half-life in NMRI mouse plasma at 1 mg/kg, iv or 3 mg/kg, po administered as suspension; type: ADME, organism-based
[15] = Half-life in Wistar rat plasma at 2 mg/kg, iv or 10 mg/kg, po administered as suspension; type: ADME, organism-based
[16] = Oral bioavailability in NMRI mouse at 3 mg/kg; type: ADME, organism-based; conditions: in vivo
[17] = Oral bioavailability in Wistar rat at 10 mg/kg; type: ADME, organism-based; conditions: in vivo
[18] = test system: Mus musculus; assay: Antiarthritic activity in […] model of collagen-induced arthritis assessed as reduction in ankle swelling at 3 mg/kg, po administered via gavage once daily starting from day 6 to day 16 and measured from day 11 to day 17 by caliper method; type: functional, organism-based
Procedure, shortened: (§2)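 Female Lewis rats with semi-established type II collagen arthritis were dosed by oral gavage once daily on days 6–16 with vehicle (20% hydroxypropyl-beta-cyclodextrin in H2O), test agent (0.3–30 mg/kg) or methotrexate 0.1 mg/kg. Ankle thickness was measured daily by caliper, and animals were terminated on day 17. n = 10 per treatment group, 4 normal controls; ANOVA vs vehicle, P ≤ 0.05.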

[19] = test system: Mus musculus; assay: Antiarthritic activity in […] model of collagen-induced arthritis assessed as reduction in ankle swelling at 10 mg/kg, po administered via gavage once daily starting from day 6 to day 16 and measured from day 11 to day 17 by caliper method; type: functional, organism-based; procedure, shortened: as §2
[20] = test system: Mus musculus; assay: Antiarthritic activity in […] model of collagen-induced arthritis assessed as reduction in ankle swelling at 30 mg/kg, po administered via gavage once daily starting from day 6 to day 16 and measured from day 10 to day 17 by caliper method; type: functional, organism-based; procedure, shortened: as §2
[21] = Stability of the compound in plasma (unknown origin) assessed as compound remaining at 4 hrs; type: ADME, cell-free; conditions: read-out: Stability
[22] = test system: Rattus norvegicus; assay: Antiarthritic activity in Lewis rat model of collagen-induced arthritis assessed as reduction in ankle histopathological scores at 1 mg/kg, po administered via gavage once daily starting from day 6 to day 16 relative to control; set-up: scale not given: the % may be the effect or the level left
[23] = test system: Rattus norvegicus; assay: Antiarthritic activity in Lewis rat model of collagen-induced arthritis assessed as reduction in ankle histopathological scores at 3 mg/kg, po administered via gavage once daily starting from day 6 to day 16 relative to control; set-up: scale not given: the % may be the effect or the level left
[24] = test system: Rattus norvegicus; assay: Antiarthritic activity in Lewis rat model of collagen-induced arthritis assessed as reduction in ankle histopathological scores at 10 mg/kg, po administered via gavage once daily starting from day 6 to day 16 relative to control; set-up: scale not given: the % may be the effect or the level left
[25] = test system: Rattus norvegicus; assay: Antiarthritic activity in Lewis rat model of collagen-induced arthritis assessed as reduction in ankle histopathological scores at 30 mg/kg, po administered via gavage once daily starting from day 6 to day 16 relative to control; set-up: scale not given: the % may be the effect or the level left
[26] = test system: Rattus norvegicus; assay: Antiarthritic activity in Lewis rat model of collagen-induced arthritis assessed as reduction in ankle histopathological scores at 0.3 mg/kg, po administered via gavage once daily starting from day 6 to day 16 relative to control; set-up: scale not given: the % may be the effect or the level left

Sequence of Voltage-gated inwardly rectifying potassium channel KCNH2 (Q12809 whole entry): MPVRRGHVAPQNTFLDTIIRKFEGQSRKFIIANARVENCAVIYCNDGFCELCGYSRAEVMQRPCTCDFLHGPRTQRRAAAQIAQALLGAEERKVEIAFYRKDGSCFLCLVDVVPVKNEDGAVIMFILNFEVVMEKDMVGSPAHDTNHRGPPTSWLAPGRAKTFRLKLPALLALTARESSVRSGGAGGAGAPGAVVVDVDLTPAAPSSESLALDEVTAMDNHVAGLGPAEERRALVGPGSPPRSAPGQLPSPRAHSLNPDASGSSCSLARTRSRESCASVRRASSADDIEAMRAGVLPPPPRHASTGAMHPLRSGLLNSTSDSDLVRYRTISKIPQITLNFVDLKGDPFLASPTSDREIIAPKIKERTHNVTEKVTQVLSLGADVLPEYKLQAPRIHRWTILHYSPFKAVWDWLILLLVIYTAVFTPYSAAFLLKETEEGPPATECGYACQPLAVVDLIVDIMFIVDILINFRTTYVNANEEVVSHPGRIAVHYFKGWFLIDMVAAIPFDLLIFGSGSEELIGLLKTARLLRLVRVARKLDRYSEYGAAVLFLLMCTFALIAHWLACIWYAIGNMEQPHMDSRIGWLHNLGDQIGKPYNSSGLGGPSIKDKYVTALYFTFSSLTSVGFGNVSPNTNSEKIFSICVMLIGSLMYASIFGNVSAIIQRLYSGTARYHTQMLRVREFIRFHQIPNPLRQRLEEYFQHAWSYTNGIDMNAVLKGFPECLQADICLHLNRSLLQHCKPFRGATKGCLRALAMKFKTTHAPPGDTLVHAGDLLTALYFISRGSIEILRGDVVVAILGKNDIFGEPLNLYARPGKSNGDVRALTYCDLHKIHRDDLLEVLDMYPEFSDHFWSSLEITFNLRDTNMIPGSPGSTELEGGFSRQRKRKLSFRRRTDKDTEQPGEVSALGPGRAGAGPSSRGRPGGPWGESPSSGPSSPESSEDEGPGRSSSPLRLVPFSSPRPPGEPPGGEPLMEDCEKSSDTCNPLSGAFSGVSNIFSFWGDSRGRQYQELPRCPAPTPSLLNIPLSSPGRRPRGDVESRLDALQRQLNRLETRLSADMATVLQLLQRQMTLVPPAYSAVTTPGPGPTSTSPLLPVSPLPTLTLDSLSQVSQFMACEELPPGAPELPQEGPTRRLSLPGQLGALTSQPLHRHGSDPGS

With C=CC(=O)N1CCC(CNc2ncnc(N)c2-c2ccc(Oc3ccccc3)cc2)CC1 [EVOBRUTINIB] as the compound, how does the Papp A→B at 2 h, 1 µM [1] read?
The Papp A→B at 2 h, 1 µM was 22 ×10⁻⁶ cm/s.

And the solubility kinetic [2]?
The solubility kinetic was 60 µM (≈ 25.8 µg/mL).

And the Ki [3]?
Its Ki is 3.1 µM.

What about the microsomal CLint at 1 µM [4] of the same compound?
Its microsomal CLint at 1 µM is 110 µL/min/mg.

What about the “inhibition (INH)” value [5] of the same compound?
Its value is 17%.

What about the “inhibition (INH)” value [6] of the same compound?
Its value is 71%.

What about the “inhibition (INH)” value [7] of the same compound?
Its value is 25%.

What about the Cmax [8] of the same compound?
The Cmax was 52 nM.

And the “inhibition (INH)” value [9]?
The value was “Active”.

And the Tmax [10]?
The Tmax was 0.25 to 1 h.

And the Tmax [11]?
Its Tmax is 0.25 to 1 h.

And the Tmax [12]?
The Tmax was 0.25 to 1 h.

And the half-life [13]?
The half-life was 1 h.

What about the half-life [14] of the same compound?
Its half-life is 1 h.

What about the half-life [15] of the same compound?
Its half-life is 1 h.

And the bioavailability [16]?
Its bioavailability is no more than 25%.

What about the bioavailability [17] of the same compound?
Its bioavailability is less than 5%.

And the Activity [18]?
The Activity was “Active”.

And the Activity [19]?
The Activity was “Active”.

What about the Activity [20] of the same compound?
Its Activity is “Active”.

What about the remaining at 4 h [21] of the same compound?
Its remaining at 4 h is 81%.

What about the Activity [22] of the same compound?
The Activity was 3%.

And the Activity [23]?
Its Activity is 42%.

And the Activity [24]?
The Activity was 63%.

What about the Activity [25] of the same compound?
Its Activity is 94%.

What about the Activity [26] of the same compound?
Its Activity is 1%.
